The subject of test [1] is Caspase 3/7 in MDA-MB-231 cells. The test can be described thus: Caspase glow 3/7 assay, MDA-MB-231. To be noted: p ≤ 0.0001. The test is classed as cell-based. The gist of the method:
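MDA-MB-231 cells were seeded at 5 × 10^3 per well and adhered overnight. They were exposed to the test compound (P1 75, P2 150, P3 300), Dox 0.2 or Dox + P3 for 24, 48 or 72 h. Caspase-Glo 3/7 reagent (substrate/luciferase) was added, followed by 30–60 min at 25 °C. Luminescence was then read.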

The next test concerns LIMK1. The test can be described thus: LIMK1 concentration in serum and tumor tissue of mice by SPR. The test is classed as in vivo, Swiss Albino mice. To be noted: 300 μm FGDWS, Mean ± SD. (In general: SPR reads the build-up and loss of mass on a sensor chip optically.)
The next test deals with Cofilin1. The test can be described thus: Cofilin1 concentration in serum and tumor tissue of mice by SPR. The note with it: 300 μm FGDWS, Mean ± SD. The test is classed as in vivo, Swiss Albino mice.

No end group written: not given here.

Turning to FGDWS [FGDWS], the “fold change in RLU with respect to control (caspase 3/7)” value came out at 0.16 in test [1] (MDA-MB-231, 48 h, P1 75 μm); 0.25 in test [1] (MDA-MB-231, 48 h, P2 150 μm); 0.305 in test [1] (MDA-MB-231, 48 h, P3 300 μm / Dox 0.2 μm / Dox + P3 0.2 μm + 300 μm); 0.35 in test [1] (MDA-MB-231, 72 h, P1 75 μm); 0.57 in test [1] (MDA-MB-231, 72 h, P2 150 μm); 0.65 in test [1] (MDA-MB-231, 72 h, P3 300 μm / Dox 0.2 μm / Dox + P3 0.2 μm + 300 μm). The LIMK1 concentration with LIMK1 (serum, day 45, p-value 0.0001) came out at 6.86 ± 1.46 ng/µL; with LIMK1 (tumor tissue lysate, p-value 0.005), 6.37 ± 1.04 ng/µL. For the same substance, the Cofilin1 concentration with Cofilin1 (serum, day 45, p-value 0.028) was 2.68 ± 0.28 ng/µL; in the test with Cofilin1 (tumor tissue lysate, p-value 0.0048), 2.83 ± 0.53 ng/µL.

For the origin of these results see PMC11500341 (Scientific Reports, 2024).
